Measurements taken from ChEMBL document CHEMBL5321212, “Design, synthesis, and evaluation of substituted alkylindoles that activate G protein-coupled receptors distinct from the cannabinoid CB1 and CB2 receptors” (Eur J Med Chem, 2023).
The source made the active and inactive calls. The rule behind the calls is not given here.

Key:
[1] = Displacement of [3H]-WIN55212-2 from HEK293 cell membrane lacking CB1R and CB2R assessed as inhibition constant; assay type: cell membranes, Homo sapiens
Method in brief: (§1)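 HEK293 membranes (P2 fractions from independent cultures) incubated with [³H]WIN55212-2 plus increasing concentrations of competitor; specific binding determined by filtration. Ki derived from competition curves, fitted as one or two sites (high and low affinity) where curves were biphasic. n = 3–8 independent membrane preparations, each run in triplicate.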

[2] = tested on: HEK293; assay: (§2) Induction of [35S]GTPgammaS binding to HEK293 cell membrane lacking CB1R and CB2R by filtration assay; assay type: cell membranes; conditions: Homo sapiens
Method in brief: (§3)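 [³⁵S]GTPγS binding to HEK293 cell membranes stimulated by compound. Gi/o dependence tested by pretreating cultured cells with pertussis toxin (100 ng/ml, 20 h). Where stated, CB1R antagonist […] (1 μM) or CB2R antagonist SR144528 (1 μM) was present. Mean ± SEM of n = 3–4 experiments, each in triplicate.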

[3] = tested on: Cell membrane; assay: Displacement of [3H]-WIN55212-2 from HEK293 cell membrane lacking CB1R and CB2R at 1 uM; assay type: subcellular; conditions: Homo sapiens
[4] = tested on: Cell membrane; assay: Displacement of [3H]-WIN55212-2 from HEK293 cell membrane lacking CB1R and CB2R assessed as inhibition constant for higher affinity site; assay type: subcellular; conditions: Homo sapiens; method in brief: as §1
[5] = tested on: Cell membrane; assay: Displacement of [3H]-WIN55212-2 from HEK293 cell membrane lacking CB1R and CB2R assessed as inhibition constant for lower affinity site; assay type: subcellular; conditions: Homo sapiens; method in brief: as §1
[6] = tested on: HEK293; assay: Induction of HA-tagged human CB1R internalization in HEK293 cells; assay type: functional, cell-based
Method in brief: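 HEK293 cells stably expressing HA-tagged human CB1R exposed to compound at 3 μM. Internalization measured and expressed as % of vehicle control. Antagonism tested with […] (1 μM). Positive control CP55940 (1 μM). Mean ± SEM of 3–5 independent experiments. One-way ANOVA with Bonferroni post-test.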

[7] = tested on: HEK293; assay: Induction of HA-tagged human CB2R internalization in HEK293 cells; assay type: functional, cell-based
Method in brief: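 HEK293 cells stably expressing HA-tagged human CB2R exposed to compound at 3 μM. Internalization measured and expressed as % of vehicle control. Antagonism tested with AM630 (1 μM). Positive control CP55940 (1 μM). Mean ± SEM of 3–5 independent experiments. One-way ANOVA with Bonferroni post-test.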

[8] = tested on: Cell membrane; assay: Displacement of [3H]-WIN55212-2 from HEK293 cell membrane lacking CB1R and CB2R in presence of GTPgammaS by filtration assay; assay type: subcellular; conditions: Homo sapiens
Method in brief: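 HEK293 membranes incubated with [³H]WIN55212-2 and test compound, with or without GTPγS (20 μM). Specific binding determined by filtration assay. Mean ± SEM of n = 3–4 experiments, each in triplicate.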

[9] = as §2; assay type: cell membranes, Homo sapiens; method in brief: as §3
[10] = tested on: HEK293; assay: Induction of [35S]GTPgammaS binding to HEK293 cell membrane lacking CB1R and CB2R in presence of SR141716 by filtration assay; assay type: cell membranes; conditions: Homo sapiens; method in brief: as §3
[11] = tested on: HEK293; assay: Induction of [35S]GTPgammaS binding to HEK293 cell membrane lacking CB1R and CB2R in presence of SR144528 by filtration assay; assay type: cell membranes; conditions: Homo sapiens; method in brief: as §3

C1=C(CCN2CCOCC2)c2ccccc2/C1=C\c1cccc2ccccc12
Ki [1]: 437 nM | Activity [2]: Active

Cc1ccc(C(=O)c2c(C(F)(F)F)n(CCN3CCOCC3)c3ccccc23)c2ccccc12
Ki [1]: 972 nM

CCCn1cc(C(=O)c2ccc(C)c3ccccc23)c2ccccc21
Ki [1]: 319 nM

Cc1c(C(=O)c2cccc3ccccc23)c2cccc3c2n1[C@H](CN1CCOCC1)CO3
Activity [3]: inactive

Cc1ccc(C(=O)c2c(C)n(C3CC3)c3ccccc23)c2ccccc12
Ki [1]: 118 nM

Cc1ccc(C(=O)c2c(C)n(CCN3CCOCC3)c3ccccc23)c2ccccc12
KiH [4]: 0.8 nM | KiL [5]: 0.09 µM | Activity [6]: Active | Activity [7]: Active

Cc1c(C(=O)c2cccc3ccccc23)c2ccccc2n1C
KiH [4]: 2.1 nM | KiL [5]: 1 µM

CC1=C(CCN2CCOCC2)c2ccccc2/C1=C/c1cccc2ccccc12
Ki [1]: 466 nM

CCn1cc(C(=O)c2ccc(C)c3ccccc23)c2ccccc21
Ki [1]: 102 nM

Cc1ccc(C(=O)c2c(C)n(C)c3ccccc23)c2ccccc12
KiH [4]: 0.8 nM | KiL [5]: 2.6 µM

Cc1ccc(C(=O)c2c(C)n(CCN3CCOCC3)c3ccc(Cl)cc23)c2ccccc12
KiH [4]: 10 nM | KiL [5]: 2.3 µM

COc1ccc2c(c1)c(C(=O)c1ccc(C)c3ccccc13)c(C)n2CCN1CCOCC1
Activity [3]: inactive

CCCn1c(C)c(C(=O)c2ccc(C)c3ccccc23)c2ccccc21
Ki [1]: 95 nM

CCn1c(C)c(C(=O)c2ccc(C)c3ccccc23)c2ccccc21
KiH [4]: 1.5 nM | KiL [5]: 0.085 µM | Activity [8]: Active | EC50 [9]: 5 nM | Activity [6]: inactive | Activity [7]: Active | Activity [10]: Active | Activity [11]: Active

Cc1ccc(C(=O)c2c(C)n(CCN3CCOCC3)c3cc(Cl)ccc23)c2ccccc12
Ki [1]: 3.5 nM | EC50 [9]: 3.5 nM

C1=C(CCN2CCOCC2)c2ccccc2/C1=C/c1cccc2ccccc12
Ki [1]: 3400 nM

CC1=C(CCN2CCOCC2)c2ccccc2/C1=C\c1cccc2ccccc12
Ki [1]: 466 nM | Activity [2]: Active

Cc1c(C(=O)c2cccc3ccccc23)c2cccc3c2n1[C@@H](CN1CCOCC1)CO3
KiH [4]: 0.027 nM | KiL [5]: 0.0072 µM

Cc1ccc(C(=O)c2c3n(c4ccccc24)CCCC3)c2ccccc12
KiH [4]: 5.5 nM | KiL [5]: 2.6 µM | Activity [6]: Active | Activity [7]: Active

Cc1ccc(C(=O)c2c(C)n(CC(F)(F)F)c3ccccc23)c2ccccc12
Ki [1]: 1.8 nM | Activity [6]: inactive | Activity [7]: Active

Cc1ccc(C(=O)c2c(C)n(CCN3CCOCC3)c3ncccc23)c2ccccc12
KiH [4]: 0.4 nM | KiL [5]: 0.382 µM | EC50 [9]: 1.1 nM | Activity [6]: Active | Activity [7]: Active

COc1ccc2c(C(=O)c3ccc(C)c4ccccc34)c(C)n(CCN3CCOCC3)c2c1
Ki [1]: 113 nM | EC50 [9]: 229 nM

CCn1c(C)c(C(=O)c2ccc(OC)cc2)c2ccccc21
Activity [3]: inactive

Cn1cc(C(=O)N2CCCc3ccccc32)c2ccccc21
Activity [3]: inactive

Cc1ccc(C(=O)c2c(C)n(CCN3CCOCC3)c3cnccc23)c2ccccc12
KiH [4]: 5.8 nM | KiL [5]: 2.1 µM

Cc1ccc(C(=O)c2c(C)n(CCN3CCOCC3)c3cc(Cl)cc(Cl)c23)c2ccccc12
Activity [3]: inactive
